{"source": "paper PMC3066299", "about": "(Bioorganic & medicinal chemistry, 2011)", "key": {"GHSR [1]": {"biological_target": "GHSR", "conditions": "read-out: GHSR binding affinity Ki; cited from earlier work"}, "[2]": {"experiment": "Baseline dissection study, whole body distribution of radioactivity in CD1 mice", "type": "in vivo", "conditions": "mean ± SD (n=5)", "outline": "(§1)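 Male CD1 mice (23-28 g) received the radiotracer i.v. via a lateral tail vein: 0.1 mCi in 0.2 ml saline, specific radioactivity ~4000 mCi/µmol. Animals were killed by cervical dislocation at set times up to 90 min. Brain regions and body organs were removed, dissected on ice, weighed and gamma-counted alongside injectate standards. Uptake was expressed as %ID/g tissue.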"}, "GHSR [3]": {"biological_target": "GHSR (Mus musculus, UniProt Q99P50)", "sequence (Q99P50 whole entry)": "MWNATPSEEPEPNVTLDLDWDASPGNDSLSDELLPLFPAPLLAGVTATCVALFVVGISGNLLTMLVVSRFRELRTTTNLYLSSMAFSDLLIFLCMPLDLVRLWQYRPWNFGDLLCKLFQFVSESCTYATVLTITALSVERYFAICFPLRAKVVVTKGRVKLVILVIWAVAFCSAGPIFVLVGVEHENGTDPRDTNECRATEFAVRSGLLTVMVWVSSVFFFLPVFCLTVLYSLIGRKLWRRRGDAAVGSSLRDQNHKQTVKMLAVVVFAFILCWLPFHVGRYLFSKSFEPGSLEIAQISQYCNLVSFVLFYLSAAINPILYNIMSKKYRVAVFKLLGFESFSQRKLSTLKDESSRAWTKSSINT", "experiment": "Blocking dissection studies in mice with GHSR antagonist 2", "type": "in vivo, CD1 mice", "conditions": "for Whole body distribution: block with 2 (1 mg/kg), 90 min, mean ± SD (n=5), P>0.05 vs baseline", "outline": "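Male CD1 mice were pretreated s.c. with a GHSR blocker at 1 mg/kg, or with vehicle (saline/alcohol 9:1, 0.1 mL). Fifteen minutes later they received radiotracer i.v. (0.1 mCi in 0.2 mL saline, ~4000 mCi/µmol). Tissues were harvested 90 min after tracer and counted for radioactivity. Groups were five animals each, baseline and blockade.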"}, "[4]": {"experiment": "Observation of pharmacological effects after tracer dose in CD1 mice", "type": "in vivo", "conditions": "tracer dose approximately 0.5 nmol/kg, intravenously, CD1 mice (n=30)"}, "[5]": {"type": "in vivo, CD1 mice", "conditions": "for Brain regional distribution: i.v., mean ± SD (n=3)", "outline": "as §1"}}, "note": "Where two headings read alike, the source gives them in different places.", "data": [{"smiles": "Cc1ccccc1-c1nc2ccc(Oc3ccc(F)cc3)cc2c(=O)n1CC1CCCN(C(C)C)C1", "note": "(stereo not drawn) [N-isopropyl derivative]", "values": [{"measurement": "Ki", "setting": "GHSR [1]", "result": 0.47, "unit": "nM"}]}, {"smiles": "Cc1ccccc1-c1nc2ccc(Oc3ccc(F)cc3)cc2c(=O)n1C[C@H]1CCCN([11CH3])C1", "note": "[[^11C]1, (S)-6-(4-fluorophenoxy)-3-((1-[^11C]methylpiperidin-3-yl)methyl)-2-o-tolylquinazolin-4(3H)-one]", "values": [{"measurement": "Whole body distribution", "setting": "[2]; Adrenals, 10 min", "result": "15.57±1.76", "unit": "%injected dose /g tissue"}, {"measurement": "Whole body distribution", "setting": "[2]; Adrenals, 30 min", "result": "10.77±2.65", "unit": "%injected dose /g tissue"}, {"measurement": "Whole body distribution", "setting": "[2]; Adrenals, 90 min", "result": "7.87±1.22", "unit": "%injected dose /g tissue"}, {"measurement": "Whole body distribution", "setting": "[2]; Blood, 10 min", "result": "2.14±0.13", "unit": "%injected dose /g tissue"}, {"measurement": "Whole body distribution", "setting": "[2]; Blood, 30 min", "result": "1.87±0.31", "unit": "%injected dose /g tissue"}, {"measurement": "Whole body distribution", "setting": "[2]; Blood, 90 min", "result": "2.01±0.29", "unit": "%injected dose /g tissue"}, {"measurement": "Whole body distribution", "setting": "[2]; Heart, 10 min", "result": "5.11±0.30", "unit": "%injected dose /g tissue"}, {"measurement": "Whole body distribution", "setting": "[2]; Heart, 30 min", "result": "3.91±0.55", "unit": "%injected dose /g tissue"}, {"measurement": "Whole body distribution", "setting": "[2]; Heart, 90 min", "result": "2.94±0.33", "unit": "%injected dose /g tissue"}, {"measurement": "Whole body distribution", "setting": "[2]; Liver, 10 min", "result": "18.63±1.29", "unit": "%injected dose /g tissue"}, {"measurement": "Whole body distribution", "setting": "[2]; Liver, 30 min", "result": "14.60±1.89", "unit": "%injected dose /g tissue"}, {"measurement": "Whole body distribution", "setting": "[2]; Liver, 90 min", "result": "13.46±0.97", "unit": "%injected dose /g tissue"}, {"measurement": "Whole body distribution", "setting": "[2]; Lung, 10 min", "result": "26.44±1.32", "unit": "%injected dose /g tissue"}, {"measurement": "Whole body distribution", "setting": "[2]; Lung, 30 min", "result": "24.02±8.55", "unit": "%injected dose /g tissue"}, {"measurement": "Whole body distribution", "setting": "[2]; Lung, 90 min", "result": "14.74±3.46", "unit": "%injected dose /g tissue"}, {"measurement": "Whole body distribution", "setting": "[2]; Muscle, 10 min", "result": "3.79±0.68", "unit": "%injected dose /g tissue"}, {"measurement": "Whole body distribution", "setting": "[2]; Muscle, 30 min", "result": "3.02±0.45", "unit": "%injected dose /g tissue"}, {"measurement": "Whole body distribution", "setting": "[2]; Muscle, 90 min", "result": "2.09±0.47", "unit": "%injected dose /g tissue"}, {"measurement": "Whole body distribution", "setting": "[2]; Testis, 10 min", "result": "1.07±0.01", "unit": "%injected dose /g tissue"}, {"measurement": "Whole body distribution", "setting": "[2]; Testis, 30 min", "result": "1.39±0.20", "unit": "%injected dose /g tissue"}, {"measurement": "Whole body distribution", "setting": "[2]; Testis, 90 min", "result": "1.96±0.14", "unit": "%injected dose /g tissue"}, {"measurement": "Whole body distribution", "setting": "GHSR [3]; Adrenals", "result": "10.02±1.80", "unit": "%injected dose /g tissue"}, {"measurement": "Whole body distribution", "setting": "GHSR [3]; Blood", "result": "2.01±0.53", "unit": "%injected dose /g tissue"}, {"measurement": "Whole body distribution", "setting": "GHSR [3]; Heart", "result": "3.74±0.57", "unit": "%injected dose /g tissue"}, {"measurement": "Whole body distribution", "setting": "GHSR [3]; Liver", "result": "14.77±1.02", "unit": "%injected dose /g tissue"}, {"measurement": "Whole body distribution", "setting": "GHSR [3]; Lung", "result": "16.28±3.65", "unit": "%injected dose /g tissue"}, {"measurement": "Whole body distribution", "setting": "GHSR [3]; Muscle", "result": "2.22±0.79", "unit": "%injected dose /g tissue"}, {"measurement": "Whole body distribution", "setting": "GHSR [3]; Testis", "result": "2.25±0.30", "unit": "%injected dose /g tissue"}, {"measurement": "specific binding", "setting": "GHSR [3]; cerebral distribution in CD1 mice", "result": 38, "unit": "%"}, {"measurement": "observed pharmacological effects", "setting": "[4]", "result": "no observed pharmacological effects"}, {"measurement": "Brain regional distribution", "setting": "[5]; Cerebellum, 10 min", "result": "0.63±0.06", "unit": "%injected dose /g tissue"}, {"measurement": "Brain regional distribution", "setting": "[5]; Cerebellum, 30 min", "result": "0.56±0.09", "unit": "%injected dose /g tissue"}, {"measurement": "Brain regional distribution", "setting": "[5]; Cerebellum, 60 min", "result": "0.59±0.08", "unit": "%injected dose /g tissue"}, {"measurement": "Brain regional distribution", "setting": "[5]; Cerebellum, 90 min", "result": "0.59±0.10", "unit": "%injected dose /g tissue"}, {"measurement": "Brain regional distribution", "setting": "[5]; Cortex, 10 min", "result": "0.63±0.09", "unit": "%injected dose /g tissue"}, {"measurement": "Brain regional distribution", "setting": "[5]; Cortex, 30 min", "result": "0.60±0.06", "unit": "%injected dose /g tissue"}, {"measurement": "Brain regional distribution", "setting": "[5]; Cortex, 60 min", "result": "0.65±0.12", "unit": "%injected dose /g tissue"}, {"measurement": "Brain regional distribution", "setting": "[5]; Cortex, 90 min", "result": "0.66±0.15", "unit": "%injected dose /g tissue"}, {"measurement": "Brain regional distribution", "setting": "[5]; Hippocampus, 10 min", "result": "0.60±0.13", "unit": "%injected dose /g tissue"}, {"measurement": "Brain regional distribution", "setting": "[5]; Hippocampus, 30 min", "result": "0.59±0.09", "unit": "%injected dose /g tissue"}, {"measurement": "Brain regional distribution", "setting": "[5]; Hippocampus, 60 min", "result": "0.71±0.08", "unit": "%injected dose /g tissue"}, {"measurement": "Brain regional distribution", "setting": "[5]; Hippocampus, 90 min", "result": "0.65±0.12", "unit": "%injected dose /g tissue"}, {"measurement": "Brain regional distribution", "setting": "[5]; Hypothalamus, 10 min", "result": "0.56±0.08", "unit": "%injected dose /g tissue"}, {"measurement": "Brain regional distribution", "setting": "[5]; Hypothalamus, 30 min", "result": "0.58±0.08", "unit": "%injected dose /g tissue"}, {"measurement": "Brain regional distribution", "setting": "[5]; Hypothalamus, 60 min", "result": "0.74±0.12", "unit": "%injected dose /g tissue"}, {"measurement": "Brain regional distribution", "setting": "[5]; Hypothalamus, 90 min", "result": "0.86±0.20", "unit": "%injected dose /g tissue"}, {"measurement": "Brain regional distribution", "setting": "[5]; Rest of brain, 10 min", "result": "0.54±0.07", "unit": "%injected dose /g tissue"}, {"measurement": "Brain regional distribution", "setting": "[5]; Rest of brain, 30 min", "result": "0.57±0.06", "unit": "%injected dose /g tissue"}, {"measurement": "Brain regional distribution", "setting": "[5]; Rest of brain, 60 min", "result": "0.62±0.02", "unit": "%injected dose /g tissue"}, {"measurement": "Brain regional distribution", "setting": "[5]; Rest of brain, 90 min", "result": "0.54±0.08", "unit": "%injected dose /g tissue"}, {"measurement": "hypothalamus-to-cerebellum ratio", "setting": "[5]; value reached over the 90 min observation period", "result": 1.6}]}, {"smiles": "Cc1ccccc1-c1nc2ccc(Oc3ccc(F)cc3)cc2c(=O)n1C[C@H]1CCCNC1", "note": "[compound 2, (S)-6-(4-fluorophenoxy)-3-(piperidin-3-ylmethyl)-2-o-tolylquinazolin-4(3H)-one, reference compound]", "values": [{"measurement": "blockade of [11C]1 in the rest of the brain", "setting": "GHSR [3]; blocking dose of 2 1 mg/kg s.c., 90 min after radioligand, P>0.05 (n=5)", "result": "minimal"}, {"measurement": "Ki", "setting": "GHSR [1]", "result": 0.9, "unit": "nM"}]}]}
